Assay results published in ChEMBL document CHEMBL4334455, “Synthesis of Usnic Acid Derivatives and Evaluation of Their Antiproliferative Activity against Cancer Cells” (J Nat Prod, 2019).
Active and inactive are the calls of the source. The calls are words filed in the database; no cut-off is given here.

Key:
[1] = tested on: HeLa; experiment: Antiproliferative activity against human HeLa cells assessed as reduction in cell viability after 48 hrs by MTT assay; format: functional, cell-based; conditions: Homo sapiens, HeLa, 48 h
Method in brief: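 Cells seeded at 4 × 10³/well for 24 h runs and for PC-3, or 2 × 10³/well for MCF-7 and HeLa 48 h runs, and attached overnight. Medium replaced with compound-containing medium for 24 or 48 h. MTT (4 mg mL⁻¹) added for the final 3 h, formazan dissolved in DMSO, absorbance read at 570 nm (reference 660 nm). IC₅₀ calculated from at least three independent experiments in duplicate, mean ± SE.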

[2] = tested on: MCF7; experiment: Induction of cell cycle arrest in human MCF7 cells assessed as accumulation of cells at G0/G1 phase at 2.9 uM after 24 hrs by Propidium iodide staining based flow cytometric analysis (reference value: 47.8 +/- 0.42%); format: functional
[3] = tested on: MCF7; experiment: Induction of cell cycle arrest in human MCF7 cells assessed as accumulation of cells at G2/M phase at 8.7 uM after 24 hrs by Propidium iodide staining based flow cytometric analysis (reference value: 27 +/- 2.97%); format: functional
[4] = tested on: HeLa; experiment: Induction of cell cycle arrest in human HeLa cells assessed as accumulation of cells at G0/G1 phase 2.9 to 8.7 uM after 24 hrs by propidium iodide staining based flow cytometric analysis (reference value: 44%); format: functional
[5] = tested on: HeLa; experiment: Cell cycle arrest in human HeLa cells assessed as reduction in cell population at S phase at 2.9 to 8.7 uM after 24 hrs by propidium iodide staining based flow cytometric analysis; format: functional
[6] = tested on: PC-3; experiment: Anticlonogenic activity against human PC3 cells assessed as reduction in colony formation at 2.9 to 11.6 uM incubated for 24 hrs followed by recovery period of 2 weeks by culturing cells in drug-free medium by crystal violet staining based assay; format: functional, cell-based
Method in brief: (§1)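 Cells (1 × 10⁶) plated, after 24 h given fresh medium with derivative at 1, 2, 3 or 4 μg mL⁻¹ for 24 h; then trypsinized, counted, 8 × 10² replated into two plates in compound-free medium. After 2 weeks fixed with 6.0% glutaraldehyde, stained with 0.5% crystal violet; colonies of ≥50 cells counted. Mean ± SE of three experiments in duplicate.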

[7] = tested on: HeLa; experiment: Anticlonogenic activity against human HeLa cells assessed as proportion of colony forming cells at 11.6 uM incubated for 24 hrs followed by recovery period of 2 weeks by culturing cells in drug-free medium by crystal violet staining based assay relative to control; format: functional; method in brief: as §1
[8] = tested on: PC-3; experiment: Anticlonogenic activity against human PC3 cells assessed as proportion of colony forming cells at 11.6 uM incubated for 24 hrs followed by recovery period of 2 weeks by culturing cells in drug-free medium by crystal violet staining based assay relative to control; format: functional; method in brief: as §1
[9] = tested on: MCF7; experiment: Induction of apoptosis in human MCF7 cells assessed as increase in Bax level at 8.7 uM after 24 hrs by immunoblot analysis relative to control; format: functional
Method in brief: (§2)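 Proteins run on SDS-PAGE, transferred to PVDF, blocked in 5% milk/PBS, primary antibody overnight at 4 °C (cleaved PARP, Bax, Bcl-2), secondary 1 h at room temperature. Reprobed for β-actin; densitometry corrected for loading.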

[10] = tested on: MCF7; experiment: Induction of apoptosis in human MCF7 cells assessed as reduction in Bcl-2 expression at 2.9 uM after 24 hrs by immunoblot analysis relative to control; format: functional; method in brief: as §2
[11] = tested on: MCF7; experiment: Induction of cytoplasmic vacuolization in human MCF7 cells at 8.7 uM after 24 to 48 hrs by TEM analysis; format: functional, cell-based
Method in brief: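 MCF-7 cells (2 × 10⁵) attached overnight, then exposed to 8.7 μM derivative or DMSO for 24 or 48 h at 37 °C. Fixed in ice-cold 2.5% fixative; ultrathin 45 nm sections stained with uranyl acetate and lead citrate, imaged by TEM at 1650×.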

[12] = tested on: MCF7; experiment: Induction of vacuolization in human MCF7 cells assessed as increase in LAMP1 expression at 2.9 uM by Western blot analysis relative to control; format: functional
[13] = tested on: MCF7; experiment: Induction of vacuolization in human MCF7 cells at 8.7 uM after 24 hrs in presence of 0.5 uM actin dynamics inhibitor, cytochalasin-D by light microscopic analysis; format: functional, cell-based
[14] = tested on: MCF7; experiment: Antiproliferative activity against human MCF7 cells assessed as reduction in cell viability at 8.7 uM after 24 hrs in presence of 10 uM Na+/H+ exchange inhibitor, amiloride by MTT assay; format: functional, cell-based

SMILES: CC(=O)c1c(O)c(C)c(O)c2c1OC1=Cc3onc(C)c3C(=O)C12C (racemic)
- IC50 [1]: 1000 nM
- Activity [2]: 71.85%
- Activity [3]: 14.02%
- Activity [4]: 51 - 65%
- Activity [5]: Active
- inhibition [6]: Active
- Activity [7]: <50%
- Activity [8]: <50%
- fold change (FC) [9]: 1.1
- fold change (FC) [10]: 0.6
- Activity [11]: Active
- fold change (FC) [12]: 1.3
- Activity [13]: Active
- inhibition [14]: Active

SMILES: CC(=O)c1c(O)c(C)c(O)c2c1OC1=Cc3onc(C)c3C(=O)[C@]12C
- IC50 [1]: 1000 nM
- Activity [2]: 70.25%
- Activity [3]: 14.65%
- Activity [4]: 51 - 65%
- Activity [5]: Active
- inhibition [6]: Active
- Activity [7]: <50%
- Activity [8]: <50%
- fold change (FC) [9]: 2.1
- fold change (FC) [10]: 0.5
- Activity [11]: Active
- fold change (FC) [12]: 5.3
- Activity [13]: Active
- inhibition [14]: Active
